Values after ≈ are worked out from the molar mass of the structure shown. Active and inactive are the calls of the source. The rule behind the calls is not given here.
Columns and labels:
[1] = organism: Homo sapiens; test: Selectivity index, 1 - (inhibition of PRL3/inhibition of PTP1B) at 50 uM
[2] = biological target: T1, Protein tyrosine phosphatase type IVA 3 (Homo sapiens, UniProt O75365); test: Inhibition of PRL3 (unknown origin) using DiFMUP as fluorogenic phosphate substrate assessed as DiFMUP dephosphorylation
[3] = organism: Homo sapiens; test: Selectivity index, 1 - (inhibition of PRL3/inhibition of VHR) at 50 uM
[4] = biological target: T1, Protein tyrosine phosphatase type IVA 3; conditions: HEK293, 75 uM
[5] = Solubility in buffer assessed as light scattering; format: physicochemical
Procedure, shortened: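 Light scattering of compounds in phosphatase assay buffer was measured by nephelometry against a buffer blank, across the concentration range used for IC50 determination.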

[6] = system: HEK293; test: Cytotoxicity against human HEK293 cells expressing human PRL-3 at 50 to 75 uM after 16 hrs by MTT assay; format: cell-based; conditions: hek293, 16 h
Procedure, shortened: (§1)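 Tetracycline-induced stable HEK293 Flp-In T-REx lines (PRL-1, PRL-2, PRL-3 or empty vector) were seeded at 10000 cells/well. After 24 h, compound or DMSO was added for 16 h. MTT was then added in fresh medium for 4 h at 37 °C, formazan dissolved in DMSO, and A570 read. Data were normalized to DMSO vehicle, run in triplicate in ≥2 independent experiments, with two-sided t-test versus vehicle.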

[7] = organism: Homo sapiens; test: Selectivity index, 1 - (inhibition of PRL3/inhibition of TCPTP) at 50 uM
[8] = system: HEK293; test: Cytotoxicity against human HEK293 cells expressing human PRL-2 at 50 to 75 uM after 16 hrs by MTT assay; format: cell-based; conditions: hek293, 16 h
Procedure, shortened: as §1

[9] = system: HEK293; test: Cytotoxicity against human HEK293 cells expressing human PRL-1 at 50 to 75 uM after 16 hrs by MTT assay; format: cell-based; conditions: hek293, 16 h
Procedure, shortened: as §1

[10] = system: HEK293; test: Inhibition of cell proliferation of human HEK293 cells expressing empty vector at 20 uM after 1 to 9 days by MTT assay; format: cell-based; conditions: hek293, 20 µM
Procedure, shortened: (§2)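 Stable HEK293 lines (PRL-3 or empty vector) were seeded at 1500 cells/well in tetracycline-containing growth medium. Compound or DMSO vehicle was added immediately after seeding. On each indicated day, MTT was added for 4 h at 37 °C, formazan dissolved in DMSO, and absorbance read at 570 nm, in triplicate.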

[11] = system: HEK293; test: Inhibition of cell proliferation of human HEK293 cells expressing human PRL-3 at 20 uM after 1 to 9 days by MTT assay; format: functional, cell-based
Procedure, shortened: as §2

[12] = biological target: T2, Protein tyrosine phosphatase type IVA 1 (Homo sapiens, UniProt Q93096); test: Inhibition of PRL1 (unknown origin) using DiFMUP as fluorogenic phosphate substrate assessed as DiFMUP dephosphorylation
T2 sequence (Q93096 whole entry): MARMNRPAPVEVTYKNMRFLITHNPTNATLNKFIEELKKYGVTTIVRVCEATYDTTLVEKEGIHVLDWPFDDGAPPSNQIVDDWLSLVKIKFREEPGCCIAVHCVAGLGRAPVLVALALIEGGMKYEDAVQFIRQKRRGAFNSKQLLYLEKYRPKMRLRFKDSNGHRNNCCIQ

[13] = biological target: T3, Protein tyrosine phosphatase type IVA 2 (Homo sapiens, UniProt Q12974); test: Inhibition of PRL2 (unknown origin) using DiFMUP as fluorogenic phosphate substrate assessed as DiFMUP dephosphorylation
T3 sequence (Q12974 whole entry): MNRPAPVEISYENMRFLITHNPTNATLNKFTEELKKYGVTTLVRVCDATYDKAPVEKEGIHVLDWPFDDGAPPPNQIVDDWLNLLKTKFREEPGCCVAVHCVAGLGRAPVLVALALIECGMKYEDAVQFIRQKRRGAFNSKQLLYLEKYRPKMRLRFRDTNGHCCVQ

[14] = Drug localization in inner membrane compartments of HEK293 cells transfected with mKate-PRL-3 at 50 uM incubated for 30 mins by confocal microscopy; format: ADME; conditions: human, hek293, 0.5 h
Procedure, shortened: (§3)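 HEK293 cells were transfected with 0.1 μg mKate-PRL-3 18 h before imaging. Confocal imaging used a 63× oil objective, with mKate excited at 561 nm and compound at 405 nm.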

[15] = biological target: T1, Protein tyrosine phosphatase type IVA 3; conditions: HEK293, 12 uM
[16] = biological target: T4, Protein tyrosine phosphatase type IVA 1 (Homo sapiens) (UniProt Q93096); conditions: HEK293, 50 uM
T4 sequence (whole entry): T2 sequence (Q93096 whole entry)

[17] = biological target: T5, Protein tyrosine phosphatase type IVA 2 (Homo sapiens) (UniProt Q12974); conditions: HEK293, 50 uM
T5 sequence (whole entry): T3 sequence (Q12974 whole entry)

[18] = biological target: T1, Protein tyrosine phosphatase type IVA 3; conditions: HEK293, 50 uM
[19] = biological target: T1, Protein tyrosine phosphatase type IVA 3; conditions: HEK293, 35 uM
[20] = biological target: T1, Protein tyrosine phosphatase type IVA 3; conditions: HEK293, 12 uM; remark: listed apart in the source
[21] = biological target: T1, Protein tyrosine phosphatase type IVA 3; conditions: HEK293, 25 uM
[22] = system: HEK293; test: Effect on cell proliferation of human HEK293 cells expressing human PRL-3 at 50 uM after 1 to 9 days by MTT assay; format: functional, cell-based
Procedure, shortened: as §2

[23] = system: HEK293; test: Effect on cell proliferation of human HEK293 cells expressing empty vector at 50 uM after 1 to 9 days by MTT assay; format: cell-based; conditions: hek293, 50 µM
Procedure, shortened: as §2

[24] = biological target: T1, Protein tyrosine phosphatase type IVA 3; conditions: HEK293, 50 uM; remark: listed apart in the source
[25] = Drug localization in plasma membrane of HEK293 cells transfected with mKate-PRL-3 at 50 uM incubated for 30 mins by confocal microscopy; format: ADME; conditions: human, hek293, 0.5 h
Procedure, shortened: as §3

[26] = system: HEK293; test: Cytotoxicity against human HEK293 cells expressing empty vector at 75 uM after 16 hrs by MTT assay; format: cell-based; conditions: hek293, 16 h
Procedure, shortened: as §1

T1 sequence (O75365 whole entry): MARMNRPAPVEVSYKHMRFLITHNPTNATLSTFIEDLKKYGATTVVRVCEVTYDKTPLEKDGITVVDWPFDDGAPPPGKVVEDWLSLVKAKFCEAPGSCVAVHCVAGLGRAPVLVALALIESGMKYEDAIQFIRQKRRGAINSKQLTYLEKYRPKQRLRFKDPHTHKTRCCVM

SMILES	Selectivity index [1]	IC50 ([2]; read-out: IC50)	Selectivity index [3]	solubility kinetic [5]	Activity [6]	Selectivity index [7]	Activity [8]	Activity [9]	solubility [5]	other results
O=C1NC(=S)S/C1=C/c1ccc(-c2ccccc2C(=O)O)o1	0.34	53 µM	0.54	335 µM (≈ 111 µg/mL)	Non-toxic	0.22				inhibition [4]: inactive
Nc1c[nH]c(=O)c2cc(-c3ccccc3)sc12					Non-toxic		Non-toxic	Non-toxic	soluble	Activity [10]: Toxic; inhibition [11]: Active
COc1cc(/C=C(\C#N)C(=O)OC(C)C)cc(Br)c1O	0.08	69.4 µM	0.24	144 µM (≈ 49 µg/mL)	Non-toxic	-0.29	Non-toxic	Non-toxic		IC50 ([12]; read-out: IC50): 56.7 µM; IC50 ([13]; read-out: IC50): 69.4 µM
O=C(O)c1ccc[n+]2c([O-])c(-c3ccccc3)sc12	0.25		0.25		Non-toxic	0.1	Non-toxic	Non-toxic	soluble	
C=CCOC(=O)/C(C#N)=C/c1cc(Br)c(O)c(OC)c1				138 µM (≈ 46.7 µg/mL)	Non-toxic		Non-toxic	Non-toxic		Drug uptake [14]: Not Active; inhibition [15]: inactive; inhibition [16]: Active; inhibition [17]: Active; inhibition [18]: Active; inhibition [4]: Active; inhibition [19]: Active; inhibition [20]: inactive; inhibition [21]: Active; Activity [22]: inactive; Activity [23]: Non-toxic; inhibition [24]: Active; Drug uptake [25]: Active
C=CCOC(=O)/C(C#N)=C/c1ccc(O)c(Br)c1				311 µM (≈ 95.8 µg/mL)	Non-toxic		Non-toxic	Non-toxic		Activity [26]: Toxic
C=CCOC(=O)/C(C#N)=C/c1ccc(OC)cc1										IC50 [2]: Not Active; IC50 [12]: Not Active; IC50 [13]: Not Active
CCOC(=O)/C(C#N)=C/c1cc(Br)c(O)c(Br)c1	0.48	109 µM	0.44		Toxic	0.24	Toxic	Toxic	soluble	IC50 ([12]; read-out: IC50): 89.1 µM; IC50 ([13]; read-out: IC50): 109 µM
COC(=O)/C(C#N)=C/c1ccc(O)c(Br)c1										Drug uptake [14]: Active; Drug uptake [25]: Active
